Measurements from different studies.
Protocols differ between the studies behind these lines.
Target: Cyclin-dependent kinase 5 (CDK5, Homo sapiens, UniProt Q00535)

| Structure (SMILES) | assay | setting | remaining binding |
| --- | --- | --- | --- |
| N[C@@H]1CCN(c2nccc(-c3cnn4ncccc34)n2)C1 | binding | 1 µM | 100% |
| Cc1cc(NC(=O)c2cccc(S(F)(F)(F)(F)F)c2)cc(-n2ccn3nc(-c4cccnc4)cc23)c1 | cell-free assay, competition with immobilised ligand | 1 µM | 100% |
| O=C(Nc1c[nH]nc1C(=O)NC1CCNCC1)c1cc(F)cc(F)c1 | binding, competition with immobilised ligand | 1 µM | 100% |
| C=CC(=O)N1CCC(C(=O)NCC(=O)N2CCN(c3nc(-c4cnc(N)nc4C(F)F)nc(N4CCOCC4)n3)CC2)CC1 | binding, competition with immobilised ligand | 1 µM | 100% |
| COc1cnc(Nc2cccc(S(N)(=O)=O)c2)nc1N1CCN(c2ccccc2)C(=O)C1 | binding, competition with immobilised ligand | 1 µM | 100% |
| C[C@@H](c1ccc(-n2cnc3c(N)ncnc32)cc1)N1CCc2nn(C)c(Cc3ccccc3)c2C1=O | binding, competition with immobilised ligand | 0.1 µM | 39% |
| COc1cnc(Nc2cccc(S(N)(=O)=O)c2)nc1N1CCN(c2ccccc2)CC1 | binding, competition with immobilised ligand | 1 µM | 100% |
| F[C@@H]1CCN(c2nccc(-c3cnn4ncccc34)n2)C1 | binding | 1 µM | 100% |
| O=C(c1ccc(Nc2nccc(-c3cc4ccccc4s3)n2)cc1)N1CCC(N2CCCC2)CC1 | binding, competition with immobilised ligand | 1 µM | 92% |
| Cc1cnn2ncc(-c3ccnc(N(C)C)n3)c2c1 | binding | 1 µM | 100% |
| O=C(c1ccc(Nc2ncc(Cl)c(-c3ccc(Cl)s3)n2)cc1)N1CCC(N2CCCC2)CC1 | binding, competition with immobilised ligand | 1 µM | 26% |
| CN(c1nccc(-c2cnn3ncccc23)n1)C1CC1 | binding | 1 µM | 100% |
| C[C@@H]1CN(c2cc(-c3nn(C)c4ccc(OC5(C)CC5)cc34)ncn2)C[C@H](C)O1 | cell-free assay, competition with immobilised ligand | 1 µM | 100% |
| C[C@H]1CCN(c2nccc(-c3cnn4ncccc34)n2)C1 | binding | 1 µM | 97% |
| C[C@@H]1CN(c2cc(-c3n[nH]c4ccc(OC5(C)CC5)cc34)ncn2)C[C@H](C)O1 | cell-free assay, competition with immobilised ligand | 0.1 µM | 100% |
| CC1CCCN1c1nccc(-c2cnn3ncccc23)n1 (stereo not shown) | binding | 1 µM | 96% |
| CCS(=O)(=O)c1cc2cc(C[C@](O)(CC(C)(C)c3ccc(F)cc3C(N)=O)C(F)(F)F)[nH]c2cn1 | cell-free assay, competition with immobilised ligand | 1 µM | 100% |
| CN(CCCC(F)(F)F)c1nccc(-c2cnn3ncccc23)n1 | binding | 1 µM | 96% |
| CN([C@@H]1CCc2c(CC(=O)O)c3ccccc3n2C1)S(=O)(=O)c1ccc(F)cc1 | cell-free assay, competition with immobilised ligand | 1 µM | 100% |
| Cc1cnc(Nc2ccc(C(=O)N3CCC(N4CCCC4)CC3)cc2)nc1-c1cc2ccccc2s1 | binding, competition with immobilised ligand | 1 µM | 76% |
| CNCc1ccccc1-c1csc([C@@H](C)Nc2nc(C)nc3cc(OC)c(OC)cc23)c1 | cell-free assay, competition with immobilised ligand | 1 µM | 78% |
| c1cncc(-c2cccc(Nc3nccc(NC4CCCCC4)n3)c2)c1 | binding, competition with immobilised ligand | 10 µM | 81% |
